Source: ChEMBL document CHEMBL1154451, “Simple and efficient synthesis of novel glycosyl thiourea derivatives as potential antitumor agents” (Eur J Med Chem, 2008)

Experiments:
[1] = Cytotoxicity against human PG cells after 48 hrs by MTT assay; assay type: functional, cell-based
Outline: (§1)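 Tumour cells seeded at 3–5 × 10⁴ cells/mL and cultured 24 h, then medium containing test compound at various concentrations added (plain medium for controls). Exposure 48 h, followed by MTT read-out with absorbance measured at 490 nm. EC50 values reported; compounds tested up to […].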

Bel-7402 = assay: Cytotoxicity against human Bel7402 cells after 48 hrs by MTT assay; assay type: functional, cell-based; settings: Bel-7402, 48 h; outline: as §1

Cc1cn([C@H]2C[C@H](N=[N+]=[N-])[C@@H](CO)O2)c(=O)[nH]c1=O [ZIDOVUDINE]
EC50 [1]: 580 nM
EC50 (Bel-7402): 4620 nM
